Laboratory results: ChEMBL document CHEMBL2311264, “Synthesis and anticancer activity of heteroaromatic linked 4β-amido podophyllotoxins as apoptotic inducing agents” (Bioorg Med Chem Lett, 2013)
Calls of active or inactive are those of the source. The calls are words filed in the database; no cut-off is given here.

Columns and labels:
A549 [1] = test: Induction of apoptosis in human A549 cells assessed as increase in caspase3 activity at 3 uM after 48 hrs relative to control; format: functional
In short: (§1)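 A-549 cells were seeded at 2.5 × 10^6/well and treated 48 h alongside etoposide, then scraped and lysed on ice. Supernatant was mixed with 2X assay buffer and Ac-DEVD-AFC substrate for 1 h. Fluorescence (ex 400, em 505 nm) was read every 5 min, normalized to Bradford protein and expressed as fold over control. Two experiments, each in triplicate.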

A549 [2] = test: Induction of apoptosis in human A549 cells assessed as increase in caspase3 activity at 1 uM after 48 hrs relative to control; format: functional; in short: as §1
A549 [3] = test: Induction of apoptosis in human A549 cells assessed as increase in fluorescence at 1 uM after 24 hrs by Hoechst staining method relative to control; format: functional, cell-based
In short: (§2)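 Cells were seeded at 10,000 per coverslip and grown 24 h, then treated 24 h. Vehicle control was 0.001% DMSO; etoposide was the standard. Hoechst at […] with 4% paraformaldehyde was added for 30 min at 37 °C. Random fields were imaged by fluorescence microscopy and apoptotic cells scored manually by cytoplasmic condensation, apoptotic bodies, nuclear fragmentation and relative fluorescence.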

A549 [4] = test: Induction of apoptosis in human A549 cells assessed as increase in fluorescence at 3 uM after 24 hrs by Hoechst staining method relative to control; format: functional, cell-based; in short: as §2
A549 [5] = test: Induction of apoptosis in human A549 cells assessed as nuclear fragmentation at 3 uM after 24 hrs by Hoechst staining method; format: functional, cell-based; in short: as §2
A549 [6] = test: Induction of apoptosis in human A549 cells assessed as nuclear fragmentation at 1 uM after 24 hrs by Hoechst staining method; format: functional, cell-based; in short: as §2
A549 [7] = test: Induction of apoptosis in human A549 cells assessed as apoptotic bodies at 3 uM after 24 hrs by Hoechst staining method; format: functional, cell-based; in short: as §2
A549 [8] = test: Induction of apoptosis in human A549 cells assessed as apoptotic bodies at 1 uM after 24 hrs by Hoechst staining method; format: functional, cell-based; in short: as §2
A549 [9] = test: Induction of apoptosis in human A549 cells assessed as cytoplasmic condensation at 3 uM after 24 hrs by Hoechst staining method; format: functional, cell-based; in short: as §2
A549 [10] = test: Induction of apoptosis in human A549 cells assessed as cytoplasmic condensation at 1 uM after 24 hrs by Hoechst staining method; format: functional, cell-based; in short: as §2
A549 [11] = test: Induction of apoptosis in human A549 cells assessed as DNA fragmentation at 3 uM after 48 hrs by agarose gel electrophoretic analysis; format: functional, cell-based
In short: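 Cells were seeded at 1 × 10^6/well and grown 48 h, then treated 48 h. Cells were pelleted and lysed. Lysate was given SDS and RNase-A at 56 °C for 2 h, then proteinase K at 37 °C for 2 h. DNA was precipitated with ammonium acetate and cold ethanol, washed with 80% ethanol and dissolved in TE. Laddering was read on 2% agarose gel in TE; 50 bp marker.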

A549 [12] = test: Induction of cell cycle arrest in human A549 cells assessed as G2/M phase cells at 3 uM by FACS analysis (reference value: 9.89%); format: functional
A549 [13] = test: Induction of cell cycle arrest in human A549 cells assessed as G2/M phase cells at 1 uM by FACS analysis (reference value: 9.89%); format: functional
A549 [14] = test: Induction of cell cycle arrest in human A549 cells assessed as S phase cells at 3 uM by FACS analysis (reference value: 3.69%); format: functional
A549 [15] = test: Induction of cell cycle arrest in human A549 cells assessed as S phase cells at 1 uM by FACS analysis (reference value: 3.69%); format: functional
A549 [16] = test: Induction of cell cycle arrest in human A549 cells assessed as G1 phase cells at 3 uM by FACS analysis (reference value: 85.33%); format: functional
A549 [17] = test: Induction of cell cycle arrest in human A549 cells assessed as G1 phase cells at 1 uM by FACS analysis (reference value: 85.33%); format: functional
A549 [18] = test: Induction of cell cycle arrest in human A549 cells assessed as sub G1 phase cells at 3 uM by FACS analysis (reference value: 1.08%); format: functional
A549 [19] = test: Induction of cell cycle arrest in human A549 cells assessed as sub G1 phase cells at 1 uM by FACS analysis (reference value: 1.08%); format: functional
HeLa = test: Cytotoxicity against human HeLa cells […] by MTT assay; format: functional, cell-based
ACHN = test: Cytotoxicity against human ACHN cells […] by MTT assay; format: functional, cell-based
B16 = test: Cytotoxicity against mouse B16 cells […] by MTT assay; format: functional, cell-based
HT-29 = test: Cytotoxicity against human HT-29 cells after 72 hrs by MTT assay; format: functional, cell-based; conditions: HT-29, 72 h
A549 [20] = test: Cytotoxicity against human A549 cells […] by MTT assay; format: functional, cell-based

**Q.** Which “fold change (FC)” value (A549 [1]) does the source give for `COc1cc([C@@H]2c3cc4c(cc3[C@@H](NC(=O)c3cc(-c5ccc(Cl)c(Cl)c5)[nH]n3)[C@H]3COC(=O)[C@H]23)OCO4)cc(OC)c1OC` here?
**A.** 6

**Q.** And the “fold change (FC)” value (A549 [2])?
**A.** 4

**Q.** And the Activity (A549 [3])?
**A.** Active

**Q.** And the Activity (A549 [4])?
**A.** Active

**Q.** What about the Activity (A549 [5]) of the same compound?
**A.** Active

**Q.** What about the Activity (A549 [6]) of the same compound?
**A.** Active

**Q.** And the Activity (A549 [7])?
**A.** Active

**Q.** And the Activity (A549 [8])?
**A.** Active

**Q.** And the Activity (A549 [9])?
**A.** Active

**Q.** And the Activity (A549 [10])?
**A.** Active

**Q.** And the Activity (A549 [11])?
**A.** Active

**Q.** What about the Activity (A549 [12]) of the same compound?
**A.** 61.28%

**Q.** And the Activity (A549 [13])?
**A.** 27.68%

**Q.** What about the Activity (A549 [14]) of the same compound?
**A.** 8.96%

**Q.** What about the Activity (A549 [15]) of the same compound?
**A.** 2.27%

**Q.** And the Activity (A549 [16])?
**A.** 27.71%

**Q.** What about the Activity (A549 [17]) of the same compound?
**A.** 63.35%

**Q.** And the Activity (A549 [18])?
**A.** 2.05%

**Q.** And the Activity (A549 [19])?
**A.** 6.77%

**Q.** And the IC50 (HeLa)?
**A.** 9.3 µM

**Q.** And the IC50 (ACHN)?
**A.** 15.9 µM

**Q.** And the IC50 (B16)?
**A.** 9.5 µM

**Q.** And the IC50 (HT-29)?
**A.** 7.1 µM

**Q.** And the IC50 (A549 [20])?
**A.** 2.1 µM
